Experiment in all cases: BRET ratio titration, purified sensor
Common to all, as to format: binding

One assay has as its target tVYN-NtΔ (NtYcgRΔ). Particulars: read-out: KD(nM)^a; 3 nM sensor; pH 7.2, 100 mM KCl, 10 mM DTT, 0.1% BSA, 28 °C; Hill fit. The method, boiled down: (§1)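 Coelenterazine-h substrate (60 μM in HEPES/KCl/300 mM ascorbate, pre-equilibrated ≥30 min at RT) added, 20 μL into 100 μL. Emission read at 460 and 530 nm, 28 °C, every 30 s for 10 min. BRET ratio taken at 2 min.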
Another assay concerns the target tVYN-Nt (NtYcgR). To be noted: read-out: KD(nM)^a; 3 nM sensor; pH 7.2, 100 mM KCl, 10 mM DTT, 0.1% BSA, 28 °C; Hill fit. The procedure, abridged: as §1
A further assay concerns the target T1, VYN-Ec (EcYcgR) (Escherichia coli, UniProt P76010).
T1 sequence (P76010 1-244): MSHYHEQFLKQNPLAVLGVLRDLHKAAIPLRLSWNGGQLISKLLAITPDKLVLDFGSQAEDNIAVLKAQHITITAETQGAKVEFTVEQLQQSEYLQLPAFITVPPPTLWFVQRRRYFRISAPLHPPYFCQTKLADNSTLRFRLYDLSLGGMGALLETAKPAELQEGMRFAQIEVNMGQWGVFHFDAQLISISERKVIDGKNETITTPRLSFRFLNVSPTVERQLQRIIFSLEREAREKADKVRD
The method, boiled down: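 Coelenterazine-h prepared at 60 μM in HEPES/KCl/300 mM ascorbate (≥30 min RT), then added. Emission at 460 and 530 nm read at 30 s intervals for 10 min, 28 °C; BRET ratio taken 2 min post-substrate.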

The target in a further assay is Vcp229-Nt (NtYcgR). To be noted: read-out: KD(nM)^a; 3 nM sensor; pH 7.2, 100 mM KCl, 10 mM DTT, 0.1% BSA, 28 °C; Hill fit. The method, boiled down:
as §1

In the next assay the target is tVYN-Tb (TbYcgR). Particulars: read-out: KD(nM)^a; 3 nM sensor; pH 7.2, 100 mM KCl, 10 mM DTT, 0.1% BSA, 28 °C; Hill fit. The method, boiled down:
as §1

In the next assay the target is VYN-Tb (TbYcgR). To be noted: read-out: KD(nM)^a; 3 nM sensor; pH 7.2, 100 mM KCl, 10 mM DTT, 0.1% BSA, 28 °C; Hill fit. The method, boiled down:
as §1

Another assay has as its target Vcp157-Cp (CpYcgR). Particulars: read-out: KD(nM)^a; 3 nM sensor; pH 7.2, 100 mM KCl, 10 mM DTT, 0.1% BSA, 28 °C; Hill fit. The procedure, abridged:
as §1

The target in the next assay is Vcp173-Nt (NtYcgR). To be noted: read-out: KD(nM)^a; 3 nM sensor; pH 7.2, 100 mM KCl, 10 mM DTT, 0.1% BSA, 28 °C; Hill fit. The method, boiled down:
as §1

In the next assay the target is VYN-Nt (NtYcgR). To be noted: read-out: KD(nM)^a; 3 nM sensor; pH 7.2, 100 mM KCl, 10 mM DTT, 0.1% BSA, 28 °C; Hill fit. The method, boiled down: as §1

The text below walks through data of publication PMC7233196 (ACS chemical biology, 2020).

The Kd is the equilibrium constant for the complex coming apart.

Take `Nc1nc2c(ncn2[C@@H]2O[C@@H]3COP(=O)(O)O[C@H]4[C@@H](O)[C@H](n5cnc6c(=O)[nH]c(N)nc65)O[C@@H]4COP(=O)(O)O[C@H]3[C@H]2O)c(=O)[nH]1` [c-di-GMP]: the Kd at tVYN-NtΔ (NtYcgRΔ) was found to be 54 ± 4 nM; at tVYN-Nt (NtYcgR), 20 ± 1 nM; at VYN-Ec (EcYcgR), 50 ± 4 nM; on Vcp229-Nt (NtYcgR), 14 ± 1 nM; on tVYN-Tb (TbYcgR), 12 ± 1 nM; on VYN-Tb (TbYcgR) it was 8 ± 0.4 nM. Besides, the Kd on Vcp157-Cp (CpYcgR) came out at 96 ± 6 nM; on Vcp173-Nt (NtYcgR), 17 ± 4 nM; on VYN-Nt (NtYcgR) it was 14 ± 4 nM.
